Measured values: ChEMBL document CHEMBL1275389, “In vivo characterization of a dual adenosine A2A/A1 receptor antagonist in animal models of Parkinson's disease” (J Med Chem, 2010)
Values belong to the molecule of their own block, whether it stands above or below them. Calls of active or inactive are those of the source. No cut-off for these calls is given here.

Experiments:
Mus musculus [1] = test: Reversal of haloperidol-induced catalepsy in po dosed BALB/c mouse administered 30 mins after haloperidol challenge measured for 60 seconds after 1 hr; assay type: functional
Procedure, shortened: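 Fasted male BALB/c mice (18-23 g) received haloperidol 1 mg/kg sc (in 0.3% tartaric acid/0.9% saline). Test compound was given orally in 0.5% methylcellulose (0.01-10 mg/kg) 30 min later. L-DOPA 300 mg/kg plus carbidopa 75 mg/kg served as positive control. Groups were randomized and testing was blind. At 1 h, forepaws were placed on a bar 3.5 cm high and time on the bar was recorded (max 60 s). n = 9-11; Dunnett's test.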

Mus musculus [2] = test: Reversal of haloperidol-induced catalepsy in BALB/c mouse at 1 mg/kg, po administered 30 mins after haloperidol challenge measured for 60 seconds after 4 hrs; assay type: functional, organism-based; set-up: dose 1 mg/kg
Procedure, shortened: (§1)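 Fasted male BALB/c mice received haloperidol (1 mg/kg sc) and were then dosed orally with test compound (0, 1, 3 mg/kg in 0.5% methylcellulose), reference A2A antagonist (5 mg/kg) or vehicle. Bar catalepsy (max 60 s) was measured repeatedly at 15 min, 1 h, 2 h and 4 h after dosing. Mean ± SEM, n = 12; Dunnett's test.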

Mus musculus [3] = test: Reversal of haloperidol-induced catalepsy in BALB/c mouse at 3 mg/kg, po administered 30 mins after haloperidol challenge measured for 60 seconds after 4 hrs; assay type: functional, organism-based; set-up: dose 3 mg/kg; procedure, shortened: as §1
Callithrix jacchus [4] = test: Inhibition of MPTP-induced motor disabilities in Callithrix jacchus at 12 mg/kg, po measured every 5 mins […]; assay type: functional, organism-based; set-up: dose 12 mg/kg
Procedure, shortened: (§2)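 MPTP-treated marmosets were dosed orally with vehicle, L-DOPA (12 mg/kg) or test compound (0.1/0.3, 1.0, 10, 50 mg/kg). Parkinsonian motor disability was scored out to 6 h. Eight animals per group. Analysis used a Friedman nonparametric repeated-measures ANOVA with Dunn's test.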

Callithrix jacchus [5] = test: Toxicity in Callithrix jacchus assessed as induction of dyskinesia at 12 mg/kg, po measured for 10 mins every 30 mins […]; assay type: organism-based; set-up: dose 12 mg/kg, route oral; details: marmoset, in vivo
Procedure, shortened: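 MPTP-treated marmosets received vehicle, L-DOPA (12 mg/kg po) or oral test compound (0.1, 1.0, 10, 50 mg/kg). Dyskinesias (involuntary movements) were scored out to 4 h. Eight animals per group. Analysis used a Friedman test followed by Dunn's comparison.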

Adenosine receptor A2a = Adenosine receptor A2a (Homo sapiens, UniProt P29274); test: Antagonist activity at adenosine A2A receptor; assay type: functional
Chain of Adenosine receptor A2a (P29274 whole entry): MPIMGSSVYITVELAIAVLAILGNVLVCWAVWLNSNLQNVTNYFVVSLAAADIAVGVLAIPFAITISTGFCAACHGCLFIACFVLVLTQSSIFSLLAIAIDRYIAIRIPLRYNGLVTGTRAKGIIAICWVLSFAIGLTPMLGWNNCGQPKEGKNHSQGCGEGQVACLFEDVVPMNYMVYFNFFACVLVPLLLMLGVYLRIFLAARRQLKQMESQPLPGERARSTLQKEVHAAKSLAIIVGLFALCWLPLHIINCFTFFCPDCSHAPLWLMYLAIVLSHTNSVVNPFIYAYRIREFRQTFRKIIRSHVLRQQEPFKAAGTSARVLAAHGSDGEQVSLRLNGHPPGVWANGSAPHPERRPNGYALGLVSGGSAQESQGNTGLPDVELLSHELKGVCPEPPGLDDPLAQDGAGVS

Adenosine receptor A1 = biological target: T1, Adenosine receptor A1 (Homo sapiens, UniProt P30542); test: Antagonist activity at adenosine A1 receptor; assay type: functional
T1 sequence (P30542 whole entry): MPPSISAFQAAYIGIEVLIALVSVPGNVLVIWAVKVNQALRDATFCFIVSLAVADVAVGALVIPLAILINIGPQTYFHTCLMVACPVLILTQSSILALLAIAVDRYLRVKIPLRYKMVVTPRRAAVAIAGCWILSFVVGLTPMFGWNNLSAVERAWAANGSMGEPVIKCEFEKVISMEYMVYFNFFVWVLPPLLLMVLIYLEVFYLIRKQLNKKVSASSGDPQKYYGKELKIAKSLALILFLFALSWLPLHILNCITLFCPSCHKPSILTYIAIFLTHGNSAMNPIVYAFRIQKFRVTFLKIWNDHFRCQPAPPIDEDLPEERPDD

[6] = Half life in BALB/c mouse at 10 mg/kg, po; assay type: ADME, organism-based; set-up: dose 10 mg/kg, route oral; details: in vivo
Procedure, shortened: (§3)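 Fasted male BALB/c mice received one oral dose of 10 mg/kg as a solution in 0.5% methylcellulose. For bioavailability, a separate iv dose of 2 mg/kg was given in 10% solutol. Discrete blood samples were taken by cardiac puncture from 3–4 animals per time point. Plasma was acetonitrile-precipitated and measured by LC-MS/MS (LOQ 0.7-2 ng/mL). Parameters came from noncompartmental analysis.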

[7] = Cmax in BALB/c mouse plasma at 10 mg/kg, po; assay type: ADME, organism-based; set-up: dose 10 mg/kg, route oral; procedure, shortened: as §3
[8] = Oral bioavailability in BALB/c mouse at 10 mg/kg; assay type: ADME, organism-based; details: in vivo; procedure, shortened: as §3
[9] = Half life in Sprague-Dawley rat at 10 mg/kg, po; assay type: ADME, organism-based; set-up: dose 10 mg/kg, route oral; details: in vivo
Procedure, shortened: as §3, with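 “Sprague-Dawley rats” for “BALB/c mice”, “orbital sinus” for “cardiac”, “rats” for “animals”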

[10] = Cmax in Sprague-Dawley rat plasma at 10 mg/kg, po; assay type: ADME, organism-based; set-up: dose 10 mg/kg, route oral
Procedure, shortened: as §3, with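 “Sprague-Dawley rats” for “BALB/c mice”, “orbital sinus” for “cardiac”, “rats” for “animals”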

[11] = Oral bioavailability in Sprague-Dawley rat at 10 mg/kg; assay type: ADME, organism-based; details: in vivo
Procedure, shortened: as §3, with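 “Sprague-Dawley rats” for “BALB/c mice”, “orbital sinus” for “cardiac”, “rats” for “animals”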

[12] = Cmax in Sprague-Dawley rat brain at 10 mg/kg, po; assay type: ADME, organism-based; set-up: dose 10 mg/kg, route oral
Procedure, shortened: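 Tissue distribution study: fasted male Sprague-Dawley rats were given 10 mg/kg orally in 0.5% methylcellulose. Four rats per time point were euthanized to collect brain. Brains were weighed, homogenized in methanol, and the extract evaporated and reconstituted in mobile phase for LC-MS/MS.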

[13] = Half life in cynomolgus monkey at 10 mg/kg, po; assay type: ADME, organism-based, Macaca fascicularis; set-up: dose 10 mg/kg, route oral; details: in vivo
Procedure, shortened: (§4)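 Fasted male and female cynomolgus monkeys received one oral dose of 10 mg/kg as a solution in 0.5% methylcellulose. For bioavailability, a separate iv dose of 1 mg/kg was given in 10% solutol. Serial blood was drawn by venipuncture. Plasma was acetonitrile-precipitated and measured by LC-MS/MS (LOQ 0.7-2 ng/mL). Noncompartmental analysis was applied to individual plasma concentrations.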

[14] = Cmax in cynomolgus monkey plasma at 10 mg/kg, po; assay type: ADME, organism-based, Macaca fascicularis; set-up: dose 10 mg/kg, route oral; procedure, shortened: as §4
[15] = Oral bioavailability in cynomolgus monkey at 10 mg/kg; assay type: ADME, organism-based, Macaca fascicularis; details: in vivo; procedure, shortened: as §4
[16] = Ratio of drug level in brain to plasma in Sprague-Dawley rat at 10 mg/kg, po; assay type: ADME, organism-based; set-up: dose 10 mg/kg, route oral
Procedure, shortened: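 Fasted male Sprague-Dawley rats were given 10 mg/kg orally as a solution in 0.5% methylcellulose. At each time point four rats were euthanized for blood, plasma and brain. Brain was homogenized in methanol, and the extract was dried and reconstituted in mobile phase. Plasma was precipitated with acetonitrile. Both were quantified by LC-MS/MS.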

Rattus norvegicus [17] = test: Reversal of haloperidol-induced catalepsy in po dosed Sprague-Dawley rat administered 30 mins after haloperidol challenge measured for 180 seconds after 1 hr; assay type: functional
Procedure, shortened: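 Sprague-Dawley rats received haloperidol (1 mg/kg sc). Oral test compound (0.01-30.0 mg/kg), L-DOPA/carbidopa (200:50 mg/kg) or vehicle followed, as in the mouse protocol. Time to descend from the bar was recorded (max 180 s). Mean ± SEM, n = 10-16 rats per group.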

Rattus norvegicus [18] = test: Reversal of haloperidol-induced catalepsy in Sprague-Dawley rat at 1 mg/kg, po administered 30 mins after haloperidol challenge measured for 180 seconds after 4 hrs; assay type: functional, organism-based; set-up: dose 1 mg/kg
Procedure, shortened: (§5)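 Haloperidol-treated rats (1 mg/kg sc) were dosed orally with test compound (0, 1, 10 mg/kg) or L-DOPA 200 mg/kg plus benserazide 50 mg/kg. Time to descend from the bar (max 180 s) was measured at 15 min, 1 h, 2 h and 4 h after dosing. n = 10 rats; Dunnett's test versus haloperidol + vehicle.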

Rattus norvegicus [19] = test: Reversal of haloperidol-induced catalepsy in Sprague-Dawley rat at 10 mg/kg, po administered 30 mins after haloperidol challenge measured for 180 seconds after 4 hrs; assay type: functional, organism-based; set-up: dose 10 mg/kg; procedure, shortened: as §5
Mus musculus [20] = test: Reversal of reserpine-induced akinesia in CF1 mouse at 1 mg/kg, po administered 18 hrs before reserpine challenge measured for 30 mins after 60 mins; assay type: functional, organism-based; set-up: dose 1 mg/kg; details: in the assay text read “18 hrs after reserpine challenge” for “18 hrs before reserpine challenge”
Procedure, shortened: (§6)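 Mice were pretreated with reserpine (0.6 mg/kg sc) 18 h before testing. They were dosed orally with test compound (0.10, 1.0, 10.0, 30.0 mg/kg) or vehicle. Locomotion was recorded 60 min after dosing as total distance traveled (cm) over a 30 min period. Mean ± SEM, n = 10-12 per group; Hochberg test versus reserpine + vehicle.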

Mus musculus [21] = test: Reversal of reserpine-induced akinesia in CF1 mouse at 10 mg/kg, po administered 18 hrs before reserpine challenge measured for 30 mins after 60 mins; assay type: functional, organism-based; set-up: dose 10 mg/kg; details: in the assay text read “18 hrs after reserpine challenge” for “18 hrs before reserpine challenge”; procedure, shortened: as §6
Rattus norvegicus [22] = test: Potentiation of L-dopa-induced rotational behavior in unilaterally 6-hydroxydopamine-lesioned po dosed Sprague-Dawley rat pretreated 30 mins before L-dopa challenge measured for 120 mins in presence of carbidopa; assay type: functional, organism-based
Procedure, shortened: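 6-OHDA (12 μg) was microinjected unilaterally into the medial forebrain bundle. Six weeks later rats got L-DOPA (10 mg/kg po, with carbidopa 2.5 mg/kg sc) alone or together with oral test compound (0.1, 1.0, 3.0, 10 mg/kg). Contralateral 360° turns were counted by an optical sensor during the 2 h before and after L-DOPA. Mean ± SEM, n = 16 rats; Tukey's test versus L-DOPA + vehicle.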

Rattus norvegicus [23] = test: Inhibition of 6-hydroxydopamine-induced rotational behavior in Sprague-Dawley rat at 0.1 to 10 mg/kg, po measured for 120 mins; assay type: functional; details: 2 h, dose mg/kg 0.1-10, read-out: MED
Procedure, shortened: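 Rats received 6-OHDA (12 μg) unilaterally into the medial forebrain bundle. Six weeks later they were dosed orally with test compound alone (0.1, 1.0, 3.0, 10 mg/kg). Rotation was tracked by an optical sensor tethered to an automated system, with one count per 360° turn. Readout was mean ± SEM total contralateral rotations over 2 h, n = 16 per group.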

Callithrix jacchus [24] = test: Inhibition of MPTP-induced motor disabilities in Callithrix jacchus at 10 mg/kg, po measured every 5 mins for 6 hrs; assay type: functional, organism-based; set-up: dose 10 mg/kg; procedure, shortened: as §2
Callithrix jacchus [25] = test: Inhibition of MPTP-induced motor disabilities in Callithrix jacchus at 50 mg/kg, po measured every 5 mins for 6 hrs; assay type: functional, organism-based; set-up: dose 50 mg/kg; procedure, shortened: as §2
Callithrix jacchus [26] = test: Inhibition of MPTP-induced motor disabilities in Callithrix jacchus at 1 mg/kg, po measured every 5 mins […]; assay type: functional, organism-based; set-up: dose 1 mg/kg; procedure, shortened: as §2
Mus musculus [27] = test: Reversal of reserpine-induced akinesia in po dosed CF1 mouse administered 18 hrs after reserpine challenge measured for 30 mins after 60 mins; details: read-out: MED
Mus musculus [28] = test: Reversal of reserpine-induced akinesia in CF1 mouse at 30 mg/kg, po administered 18 hrs after reserpine challenge measured for 30 mins after 60 mins

SMILES: CCn1c(=O)c2c(nc(/C=C/c3ccc(OC)c(OC)c3)n2C)n(CC)c1=O [ISTRADEFYLLINE]
- MRC (Mus musculus [1]): 1 mg/kg
- ED50 (Mus musculus [1]; Mus musculus, BALB/c, po): 0.14 mg/kg
- Activity (Mus musculus [2]): Active
- Activity (Mus musculus [3]): Active

SMILES: N[C@@H](Cc1ccc(O)c(O)c1)C(=O)O [LEVODOPA]
- inhibition (Callithrix jacchus [4]): Active
- Activity (Callithrix jacchus [5]): Toxic

- Ki (Adenosine receptor A2a): 4.1 nM
- Ki (Adenosine receptor A1): 17 nM
- half-life [6]: 0.8 h
- Cmax [7]: 655 nM
- bioavailability [8]: 100%
- half-life [9]: 1.6 h
- Cmax [10]: 1260 nM
- bioavailability [11]: 64%
- Cmax [12]: 3550 nM
- half-life [13]: 3.2 h
- Cmax [14]: 626 nM
- bioavailability [15]: 39%
- Kp [16]: 3
SMILES: Cl.Cl.Nc1nc(-c2ccccc2)c2c(n1)-c1cc(CN3CCCC3)ccc1C2=O
- Activity (Mus musculus [1]): Dose-dependent effect
- ED50 (Mus musculus [1]; Mus musculus, BALB/c, po): 0.17 mg/kg
- minimal effective dose (Mus musculus [1]; Mus musculus, BALB/c, po, read-out: MED): 1 mg/kg
- Activity (Mus musculus [2]): Active
- Activity (Mus musculus [3]): Active
- Activity (Rattus norvegicus [17]): Dose-dependent effect
- ED50 (Rattus norvegicus [17]): 0.48 mg/kg
- minimal effective dose (Rattus norvegicus [17]; read-out: MED): 1 mg/kg
- Activity (Rattus norvegicus [18]): Active
- Activity (Rattus norvegicus [19]): Active
- Activity (Mus musculus [20]): Active
- Activity (Mus musculus [21]): Active
- Activity (Rattus norvegicus [22]): Dose-dependent effect
- minimal effective dose (Rattus norvegicus [23]): 1 mg/kg
- Activity (Callithrix jacchus [24]): Active
- Activity (Callithrix jacchus [25]): Active
- Activity (Callithrix jacchus [26]): Active
- minimal effective dose (Mus musculus [27]): 1 mg/kg
- Activity (Mus musculus [28]): Active
